Experimental data taken from ChEMBL document CHEMBL3046655, “Schiff bases as potential fungicides and nitrification inhibitors” (2009).
In brackets after ≈: the same amount, converted by molar mass. Activity calls are given as the source filed them. The calls are words filed in the database; no cut-off is given here.

Experiments:
Macrophomina phaseolina = experiment: Fungicidal activity against Rhizoctonia bataticola assessed as fungal growth inhibition at 28 degC by poisoned food technique; format: functional; details: for EC50: read-out: ED50 (the source's name)
In short: (§1)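 Poisoned-food assay on PDA. A 5 mm plug from the growing edge of a 2-week colony was placed centrally. Plates were held at 28 °C until control growth was nearly complete. Colony diameter was measured; n=4. Inhibition = (C−T)×100/C, Abbott-corrected; ED50 by probit.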

Athelia rolfsii = experiment: Fungicidal activity against Athelia rolfsii assessed as fungal growth inhibition at 28 degC by poisoned food technique; format: functional; details: Agroathelia rolfsii; for EC50: read-out: ED50 (the source's name); in short: as §1

Structure (SMILES)	EC50 (Macrophomina phaseolina) [µg/mL]	EC50 (Athelia rolfsii) [µg/mL]	ED50 (Macrophomina phaseolina)	ED50 (Athelia rolfsii)
Fc1ccccc1/N=C/c1ccc(Cl)cc1Cl	15.6 (≈ 58 µM)	63.4 (≈ 237 µM)		
O=[N+]([O-])c1cccc(/C=N/CCCC/N=C/c2cccc([N+](=O)[O-])c2)c1			inactive	inactive
Fc1cccc(/N=C/c2c(Cl)cccc2Cl)c1	54 (≈ 201 µM)	87 (≈ 324 µM)		
Clc1cccc(Cl)c1/C=N/C1CCCCC1/N=C/c1c(Cl)cccc1Cl (stereo unspecified)	124 (≈ 290 µM)	39.5 (≈ 92.3 µM)		
O=[N+]([O-])c1cccc(/C=N/c2ccc(F)cc2)c1	190 (≈ 779 µM)	164 (≈ 672 µM)		
Clc1cccc(Cl)c1/C=N/CCCC/N=C/c1c(Cl)cccc1Cl	12.4 (≈ 30.9 µM)	22.1 (≈ 54.8 µM)		
Fc1cccc(/N=C/c2ccc(Cl)cc2Cl)c1	600 (≈ 2240 µM)	548 (≈ 2040 µM)		
Fc1ccc(/N=C/c2ccc(Cl)cc2Cl)cc1	21.8 (≈ 81.4 µM)	37.4 (≈ 140 µM)		
O=[N+]([O-])c1cccc(/C=N/c2cccc(F)c2)c1	180 (≈ 737 µM)	175 (≈ 718 µM)		
O=[N+]([O-])c1cccc(/C=N/CCC/N=C/c2cccc([N+](=O)[O-])c2)c1			inactive	inactive
Fc1ccccc1/N=C/c1c(Cl)cccc1Cl	45 (≈ 168 µM)	45.6 (≈ 170 µM)		
O=[N+]([O-])c1cccc(/C=N/c2ccccc2F)c1	113 (≈ 462 µM)	160 (≈ 656 µM)		
O=[N+]([O-])c1cccc(/C=N/c2cc(Cl)c(Cl)cc2Cl)c1	6.17 (≈ 18.7 µM)	21.7 (≈ 65.9 µM)		
Clc1ccc(/C=N/CCC/N=C/c2ccc(Cl)cc2Cl)c(Cl)c1	17.8 (≈ 45.7 µM)	27.1 (≈ 69.9 µM)		
O=[N+]([O-])c1cccc(/C=N/C2CCCCC2/N=C/c2cccc([N+](=O)[O-])c2)c1 (stereo unspecified)			inactive	inactive
Fc1ccc(/N=C/c2c(Cl)cccc2Cl)cc1	123 (≈ 459 µM)	108 (≈ 403 µM)		
Clc1ccc(/C=N/CCCC/N=C/c2ccc(Cl)cc2Cl)c(Cl)c1	100 (≈ 249 µM)	179 (≈ 444 µM)		
Clc1ccc(/C=N/c2cc(Cl)c(Cl)cc2Cl)c(Cl)c1	3.05 (≈ 8.63 µM)	24.4 (≈ 68.9 µM)		
O=[N+]([O-])c1cccc(/C=N/c2ccco2)c1	17.1 (≈ 79.2 µM)	201 (≈ 930 µM)		
Clc1cccc(Cl)c1/C=N/c1ccco1	45.7 (≈ 190 µM)	78.3 (≈ 326 µM)		
Clc1ccc(/C=N/C2CCCCC2/N=C/c2ccc(Cl)cc2Cl)c(Cl)c1 (stereo unspecified)	18.3 (≈ 42.7 µM)	34.2 (≈ 79.9 µM)		
Clc1ccc(/C=N/c2ccco2)c(Cl)c1	23.1 (≈ 96.4 µM)	35.2 (≈ 147 µM)		
CCCCC(O)(Cn1cncn1)c1ccc(Cl)cc1Cl (stereo unspecified) [HEXACONAZOLE]	1.7 (≈ 5.41 µM)	2.3 (≈ 7.32 µM)		
